Experimental data as given in ChEMBL document CHEMBL2062460, “Disubstituted thiourea derivatives and their activity on CNS: synthesis and biological evaluation” (Eur J Med Chem, 2012).
In brackets after ≈: the same amount, converted by molar mass. Activity calls are given as the source filed them. The calls are words filed in the database; no cut-off is given here.

What was measured:
Bacillus cereus [1] = test: Antibacterial activity against Bacillus cereus ATCC 11778 after 18 hrs by twofold serial agar dilution technique; format: functional; settings: ATCC 11778, 18 h
Staphylococcus aureus [2] = test: Antibacterial activity against Staphylococcus aureus ATCC 25923 at 400 ug/disc after 18 hrs by disc diffusion method; format: functional; settings: ATCC 25923, 18 h, read-out: DIZ
How it was run: (§1)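 Disc diffusion per CLSI on Mueller–Hinton II agar; 9 mm paper discs loaded from methanol or DMSO solutions to 400 µg per disc, dried; growth inhibition zone diameter read after 18 h at 35 °C.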

Staphylococcus aureus [3] = test: Antibacterial activity against methicillin-resistant Staphylococcus aureus clinical isolate 357/09 after 18 hrs by twofold serial agar dilution technique; format: functional; settings: clinical isolate 357/09, 18 h
How it was run: (§2)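 Clinical isolates came from patients in Warsaw Medical University Hospitals and were classed as methicillin-susceptible or -resistant. MIC was determined by twofold serial agar dilution on Mueller–Hinton II agar (CLSI), 3.125–400 µg/mL in agar, with compounds in methanol or DMSO. Inoculum was 10^4 CFU/mL and plates were read after 18 h at 35 °C.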

[4] = test system: Staphylococcus epidermidis; test: Antibacterial activity against methicillin-resistant Staphylococcus epidermidis clinical isolate 318/08 after 18 hrs by twofold serial agar dilution technique; format: functional; settings: clinical isolate 318/08, 18 h; how it was run: as §2
Staphylococcus aureus [5] = test: Antibacterial activity against methicillin-susceptible Staphylococcus aureus clinical isolate 267/08 after 18 hrs by twofold serial agar dilution technique; format: functional; settings: clinical isolate 267/08, 18 h; how it was run: as §2
[6] = test system: Staphylococcus epidermidis; test: Antibacterial activity against methicillin-resistant Staphylococcus epidermidis clinical isolate 342/09 after 18 hrs by twofold serial agar dilution technique; format: functional; settings: clinical isolate 342/09, 18 h; how it was run: as §2
Staphylococcus aureus [7] = test: Antibacterial activity against methicillin-resistant Staphylococcus aureus clinical isolate 329/08 after 18 hrs by twofold serial agar dilution technique; format: functional; settings: clinical isolate 329/08, 18 h; how it was run: as §2
Enterococcus hirae [8] = test: Antibacterial activity against Enterococcus hirae ATCC 10541 at 400 ug/disc after 18 hrs by disc diffusion method; format: functional; settings: ATCC 10541, 18 h, read-out: DIZ; how it was run: as §1
Staphylococcus aureus [9] = test: Antibacterial activity against methicillin-resistant Staphylococcus aureus clinical isolate 356/09 after 18 hrs by twofold serial agar dilution technique; format: functional; settings: clinical isolate 356/09, 18 h; how it was run: as §2
Bacillus subtilis [10] = test: Antibacterial activity against Bacillus subtilis ATCC 6633 after 18 hrs by twofold serial agar dilution technique; format: functional; settings: ATCC 6633, 18 h
Staphylococcus aureus [11] = test: Antibacterial activity against Staphylococcus aureus ATCC 29213 at 400 ug/disc after 18 hrs by disc diffusion method; format: functional; settings: ATCC 29213, 18 h, read-out: DIZ; how it was run: as §1
[12] = test system: Staphylococcus epidermidis; test: Antibacterial activity against methicillin-resistant Staphylococcus epidermidis clinical isolate 377/09 after 18 hrs by twofold serial agar dilution technique; format: functional; settings: clinical isolate 377/09, 18 h; how it was run: as §2
Staphylococcus aureus [13] = test: Antibacterial activity against Staphylococcus aureus ATCC 6538 after 18 hrs by twofold serial agar dilution technique; format: functional; settings: ATCC 6538, 18 h
How it was run: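 Twofold serial agar dilution on Mueller–Hinton II agar, following CLSI guidelines. Compounds were dissolved in methanol or DMSO and tested at final agar concentrations of 3.125–400 µg/mL. Final inoculum was 10^4 CFU/mL.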

Staphylococcus aureus [14] = test: Antibacterial activity against methicillin-susceptible Staphylococcus aureus clinical isolate 338/08 after 18 hrs by twofold serial agar dilution technique; format: functional; settings: clinical isolate 338/08, 18 h; how it was run: as §2
Staphylococcus aureus [15] = test: Antibacterial activity against methicillin-resistant Staphylococcus aureus clinical isolate 275/08 after 18 hrs by twofold serial agar dilution technique; format: functional; settings: clinical isolate 275/08, 18 h; how it was run: as §2
Staphylococcus aureus [16] = test: Antibacterial activity against methicillin-resistant Staphylococcus aureus clinical isolate 307/08 after 18 hrs by twofold serial agar dilution technique; format: functional; settings: clinical isolate 307/08, 18 h; how it was run: as §2
Staphylococcus aureus [17] = test: Antibacterial activity against methicillin-susceptible Staphylococcus aureus clinical isolate 269/08 after 18 hrs by twofold serial agar dilution technique; format: functional; settings: clinical isolate 269/08, 18 h; how it was run: as §2
Escherichia coli = test: Antibacterial activity against Escherichia coli ATCC 10538 at 400 ug/disc after 18 hrs by disc diffusion method; format: functional, organism-based; how it was run: as §1
Micrococcus luteus [18] = test: Antibacterial activity against Micrococcus luteus ATCC 10240 after 18 hrs by twofold serial agar dilution technique; format: functional; settings: ATCC 10240, 18 h
Bacillus subtilis [19] = test: Antibacterial activity against Bacillus subtilis ATCC 6633 at 400 ug/disc after 18 hrs by disc diffusion method; format: functional; settings: ATCC 6633, 18 h, read-out: DIZ; how it was run: as §1
Staphylococcus aureus [20] = test: Antibacterial activity against methicillin-resistant Staphylococcus aureus clinical isolate 376/09 after 18 hrs by twofold serial agar dilution technique; format: functional; settings: clinical isolate 376/09, 18 h; how it was run: as §2
[21] = test system: Staphylococcus epidermidis; test: Antibacterial activity against methicillin-resistant Staphylococcus epidermidis clinical isolate 340/09 after 18 hrs by twofold serial agar dilution technique; format: functional; settings: clinical isolate 340/09, 18 h; how it was run: as §2
Staphylococcus aureus [22] = test: Antibacterial activity against methicillin-resistant Staphylococcus aureus clinical isolate 309/08 after 18 hrs by twofold serial agar dilution technique; format: functional; settings: clinical isolate 309/08, 18 h; how it was run: as §2
Micrococcus luteus [23] = test: Antibacterial activity against Micrococcus luteus ATCC 9341 at 400 ug/disc after 18 hrs by disc diffusion method; format: functional; settings: ATCC 9341, 18 h, read-out: DIZ; how it was run: as §1
[24] = test system: Human immunodeficiency virus 1; test: Antiviral activity against HIV1 infected in human MT4 cells assessed as virus-induced cytopathogenicity after 4 days by MTT assay; format: functional, organism-based; settings: Human immunodeficiency virus 1, MT4, 96 h
Pseudomonas aeruginosa [25] = test: Antibacterial activity against Pseudomonas aeruginosa ATCC 15442 at 400 ug/disc after 18 hrs by disc diffusion method; format: functional, organism-based; how it was run: as §1
Staphylococcus aureus [26] = test: Antibacterial activity against methicillin-susceptible Staphylococcus aureus clinical isolate 339/09 after 18 hrs by twofold serial agar dilution technique; format: functional; settings: clinical isolate 339/09, 18 h; how it was run: as §2
[27] = test system: Staphylococcus epidermidis; test: Antibacterial activity against Staphylococcus epidermidis ATCC 12228 at 400 ug/disc after 18 hrs by disc diffusion method; format: functional; settings: ATCC 12228, 18 h, read-out: DIZ; how it was run: as §1
Pseudomonas aeruginosa [28] = test: Antibacterial activity against Pseudomonas aeruginosa NCTC 6749 at 400 ug/disc after 18 hrs by disc diffusion method; format: functional, organism-based; how it was run: as §1
Staphylococcus aureus [29] = test: Antibacterial activity against methicillin-susceptible Staphylococcus aureus clinical isolate 372/09 after 18 hrs by twofold serial agar dilution technique; format: functional; settings: clinical isolate 372/09, 18 h; how it was run: as §2
[30] = test system: Staphylococcus epidermidis; test: Antibacterial activity against methicillin-resistant Staphylococcus epidermidis clinical isolate 317/08 after 18 hrs by twofold serial agar dilution technique; format: functional; settings: clinical isolate 317/08, 18 h; how it was run: as §2
Enterococcus hirae [31] = test: Antibacterial activity against Enterococcus hirae ATCC 10541 after 18 hrs by twofold serial agar dilution technique; format: functional; settings: ATCC 10541, 18 h
Staphylococcus aureus [32] = test: Antibacterial activity against Staphylococcus aureus ATCC 6538 at 400 ug/disc after 18 hrs by disc diffusion method; format: functional; settings: ATCC 6538, 18 h, read-out: DIZ; how it was run: as §1
[33] = test system: Staphylococcus epidermidis; test: Antibacterial activity against methicillin-resistant Staphylococcus epidermidis clinical isolate 315/08 after 18 hrs by twofold serial agar dilution technique; format: functional; settings: clinical isolate 315/08, 18 h; how it was run: as §2
Staphylococcus aureus [34] = test: Antibacterial activity against methicillin-susceptible Staphylococcus aureus clinical isolate 367/09 after 18 hrs by twofold serial agar dilution technique; format: functional; settings: clinical isolate 367/09, 18 h; how it was run: as §2
Bacillus cereus [35] = test: Antibacterial activity against Bacillus cereus ATCC 11778 at 400 ug/disc after 18 hrs by disc diffusion method; format: functional; settings: ATCC 11778, 18 h, read-out: DIZ; how it was run: as §1
Staphylococcus aureus [36] = test: Antibacterial activity against methicillin-susceptible Staphylococcus aureus clinical isolate 369/09 after 18 hrs by twofold serial agar dilution technique; format: functional; settings: clinical isolate 369/09, 18 h; how it was run: as §2

| SMILES | MIC (Bacillus cereus [1]) | zone of inhibition at 400 µg/disc (Staphylococcus aureus [2]) | MIC (Staphylococcus aureus [3]) | MIC [4] | MIC (Staphylococcus aureus [5]) | MIC [6] | MIC (Staphylococcus aureus [7]) | zone of inhibition at 400 µg/disc (Enterococcus hirae [8]) | MIC (Staphylococcus aureus [9]) | MIC (Bacillus subtilis [10]) | zone of inhibition at 400 µg/disc (Staphylococcus aureus [11]) | MIC [12] | MIC (Staphylococcus aureus [13]) | MIC (Staphylococcus aureus [14]) | MIC (Staphylococcus aureus [15]) | MIC (Staphylococcus aureus [16]) | MIC (Staphylococcus aureus [17]) | diameter of the inhibition zone (DIZ) (Escherichia coli) | MIC (Micrococcus luteus [18]) | zone of inhibition at 400 µg/disc (Bacillus subtilis [19]) | other results |
| --- | --- | --- | --- | --- | --- | --- | --- | --- | --- | --- | --- | --- | --- | --- | --- | --- | --- | --- | --- | --- | --- |
| S=C(Nc1nc[nH]n1)Nc1ccccc1Br | 25 µg/mL (≈ 83.8 µM) | 13 mm | 50 µg/mL (≈ 168 µM) | 50 µg/mL (≈ 168 µM) | 50 µg/mL (≈ 168 µM) | 50 µg/mL (≈ 168 µM) | 50 µg/mL (≈ 168 µM) | 13 mm | 50 µg/mL (≈ 168 µM) | 12.5 µg/mL (≈ 41.9 µM) | 12 mm | 50 µg/mL (≈ 168 µM) | 50 µg/mL (≈ 168 µM) | 50 µg/mL (≈ 168 µM) | 100 µg/mL (≈ 335 µM) | 50 µg/mL (≈ 168 µM) | 50 µg/mL (≈ 168 µM) | inactive | 6.25 µg/mL (≈ 21 µM) | 17 mm | MIC (Staphylococcus aureus [20]): 50 µg/mL (≈ 168 µM); MIC [21]: 50 µg/mL (≈ 168 µM); MIC (Staphylococcus aureus [22]): 50 µg/mL (≈ 168 µM); zone of inhibition at 400 µg/disc (Micrococcus luteus [23]): 16 mm; EC50 [24]: > 100 µM; diameter of the inhibition zone (DIZ) (Pseudomonas aeruginosa [25]): inactive; MIC (Staphylococcus aureus [26]): 50 µg/mL (≈ 168 µM); zone of inhibition at 400 µg/disc [27]: 12 mm; diameter of the inhibition zone (DIZ) (Pseudomonas aeruginosa [28]): inactive; MIC (Staphylococcus aureus [29]): 50 µg/mL (≈ 168 µM); MIC [30]: 100 µg/mL (≈ 335 µM); MIC (Enterococcus hirae [31]): 400 µg/mL (≈ 1340 µM); zone of inhibition at 400 µg/disc (Staphylococcus aureus [32]): 12 mm; MIC [33]: 100 µg/mL (≈ 335 µM); MIC (Staphylococcus aureus [34]): 50 µg/mL (≈ 168 µM); zone of inhibition at 400 µg/disc (Bacillus cereus [35]): 12 mm; MIC (Staphylococcus aureus [36]): 50 µg/mL (≈ 168 µM) |
| S=C(Nc1ccc(Cl)cc1)Nc1nc[nH]n1 | 12.5 µg/mL (≈ 49.3 µM) | 23 mm | 50 µg/mL (≈ 197 µM) | 25 µg/mL (≈ 98.5 µM) | 25 µg/mL (≈ 98.5 µM) | 200 µg/mL (≈ 788 µM) | 25 µg/mL (≈ 98.5 µM) | 23 mm | 25 µg/mL (≈ 98.5 µM) | 12.5 µg/mL (≈ 49.3 µM) | 17 mm | 25 µg/mL (≈ 98.5 µM) | 25 µg/mL (≈ 98.5 µM) | 25 µg/mL (≈ 98.5 µM) | 25 µg/mL (≈ 98.5 µM) | 25 µg/mL (≈ 98.5 µM) | 25 µg/mL (≈ 98.5 µM) | inactive | 25 µg/mL (≈ 98.5 µM) | 22 mm | MIC (Staphylococcus aureus [20]): 25 µg/mL (≈ 98.5 µM); MIC [21]: 12.5 µg/mL (≈ 49.3 µM); MIC (Staphylococcus aureus [22]): 25 µg/mL (≈ 98.5 µM); zone of inhibition at 400 µg/disc (Micrococcus luteus [23]): 26 mm; EC50 [24]: > 47 µM; diameter of the inhibition zone (DIZ) (Pseudomonas aeruginosa [25]): inactive; MIC (Staphylococcus aureus [26]): 25 µg/mL (≈ 98.5 µM); zone of inhibition at 400 µg/disc [27]: 20 mm; diameter of the inhibition zone (DIZ) (Pseudomonas aeruginosa [28]): inactive; MIC (Staphylococcus aureus [29]): 25 µg/mL (≈ 98.5 µM); MIC [30]: 25 µg/mL (≈ 98.5 µM); MIC (Enterococcus hirae [31]): 200 µg/mL (≈ 788 µM); zone of inhibition at 400 µg/disc (Staphylococcus aureus [32]): 15 mm; MIC [33]: 25 µg/mL (≈ 98.5 µM); MIC (Staphylococcus aureus [34]): 25 µg/mL (≈ 98.5 µM); zone of inhibition at 400 µg/disc (Bacillus cereus [35]): 16 mm; MIC (Staphylococcus aureus [36]): 25 µg/mL (≈ 98.5 µM) |
